Measurements pooled from the literature.
Compare with care: the assays were run in different laboratories.
DHFR: Dihydrofolate reductase (DHFR, Homo sapiens, UniProt P00374)
Tmem97: Sigma intracellular receptor 2 (Tmem97, Rattus norvegicus, UniProt Q5U3Y7)

C=CC(=O)N1CCC(COCC(=O)N2CCN(c3nc(-c4cnc(N)nc4C(F)F)nc(N4CCOC[C@@H]4C)n3)CC2)CC1  remaining binding (BMP-2-inducible protein kinase (BMP2K, Homo sapiens, UniProt Q9NSY1); binding; competition with immobilised ligand; 1 µM): 90%
CC(C)OC(=O)CNc1cccc(CN(Cc2ccc(-n3cccn3)cc2)S(=O)(=O)c2cccnc2)n1  inhibition (Rho-associated protein kinase 2 (ROCK2, Homo sapiens, UniProt O75116); enzyme activity; inhibitor; 10 µM): ≥ 50%
Cc1cc([C@@H](C)Nc2ccccc2C(=O)O)c2nc(N3CCC(F)(F)CC3)c(C#N)c(=O)n2c1  remaining binding (Casein kinase I isoform delta (CSNK1D, Homo sapiens, UniProt P48730); binding; competition with immobilised ligand; 10 µM): 100%
S=C(NN=Cc1ccc(N2CCCCC2)cc1)Nc1cccc(Br)c1  inhibition (DHFR; enzyme activity; inhibitor; 500 µM): 83.7%
COc1cc([C@@H]2c3cc4c(cc3[C@@H](O[C@@H]3O[C@@H]5CO[C@@H](C)O[C@H]5[C@H](O)[C@H]3O)[C@H]3COC(=O)[C@H]23)OCO4)cc(OC)c1O  inhibition (DNA topoisomerase 2-alpha (TOP2A, Homo sapiens, UniProt P11388); enzyme activity; inhibitor; 31.5 µM): 0%
COc1cc(-c2cncc3c2CN(C)Cc2cc(N4CCNCC4)ccc2-3)cc(OC)c1OC  remaining activity (Serine/threonine-protein kinase MRCK gamma (CDC42BPG, Homo sapiens, UniProt Q6DT37); enzyme activity; inhibitor; 1 µM): 102%
Cc1cccc(C)c1NC(=S)NN=Cc1ccc(N2CCCCC2)cc1  inhibition (DHFR; enzyme activity; inhibitor; 500 µM): 87.5%
COc1ccc2[nH]c3c(c2c1)[C@H]1C[C@@H]([C@H]3C)N(Cc2ccccc2)C[C@]1(C)O  inhibition (Tmem97; ligand displacement; radioligand; 1 µM): 0%
S=C(NCc1ccccc1)NN=Cc1ccc(N2CCCCC2)cc1  inhibition (DHFR; enzyme activity; inhibitor; 500 µM): 82.8%
CNc1ncc2c(/C=C/C(=O)N3CCC(OC)CC3)nn(Cc3cccc(C(F)(F)F)c3)c2n1  remaining activity (Activin receptor type-2B (ACVR2B, Homo sapiens, UniProt Q13705); enzyme activity; inhibitor; radiometric; 1 µM): 119%
C[C@H]1c2nc3ccccc3c(-c3ccccc3)c2[C@H]2C[C@@H]1N(Cc1ccccc1)C[C@]2(C)O  inhibition (Tmem97; ligand displacement; radioligand; 1 µM): 0%
COc1cccc(NC(=S)NN=Cc2ccc(N3CCCCC3)cc2)c1  inhibition (DHFR; enzyme activity; inhibitor; 500 µM): 84.9%
